# Laboratory results taken from ChEMBL document CHEMBL1127731, “Structure-activity study of neuropeptide FF: contribution of N-terminal regions to affinity and activity” (J Med Chem, 1994).
# Where a SMILES comes first, the peptide text is derived from it. [ ]: non-standard residue; d: D form. NMeF = CN[C@@H](Cc1ccccc1)C(=O)O
# Columns and labels:
# [1] = target: Neuropeptide FF receptor 2 (Rattus norvegicus, UniProt Q9EQD2); assay: Binding affinity for NPPF receptor in rat spinal cord membranes using the radioligand [125I]-[Tyr1]NPFF; format: cell membranes, Membrane
# Sequence of Neuropeptide FF receptor 2 (Q9EQD2 whole entry): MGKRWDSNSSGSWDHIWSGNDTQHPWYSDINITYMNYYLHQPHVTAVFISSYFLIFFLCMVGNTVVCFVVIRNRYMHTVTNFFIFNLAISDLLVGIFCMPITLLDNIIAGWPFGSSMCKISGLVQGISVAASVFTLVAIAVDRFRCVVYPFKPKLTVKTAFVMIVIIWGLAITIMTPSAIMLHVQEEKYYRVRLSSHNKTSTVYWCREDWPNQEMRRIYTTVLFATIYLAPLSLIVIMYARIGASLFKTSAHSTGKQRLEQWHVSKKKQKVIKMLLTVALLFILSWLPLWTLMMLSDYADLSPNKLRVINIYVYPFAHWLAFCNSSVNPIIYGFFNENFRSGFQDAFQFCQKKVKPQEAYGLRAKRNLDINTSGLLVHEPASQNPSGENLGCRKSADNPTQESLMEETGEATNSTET
# Summary of the method: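 Displacement of [125I][Tyr1]NPFF (0.1 nM final) from rat spinal cord membranes, 30 min at 25 °C, in 50 mM Tris-HCl pH 7.4 with 120 mM NaCl, 0.5% BSA, 0.1 mM bestatin, 1 mM EDTA, 0.5 mM diisopropylfluorophosphate. Unlabeled peptides 5×10^-11–10^-6 M; nonspecific binding with 10^-6 M [Tyr1]NPFF. Stopped by ice-cold buffer and centrifugation; pellet gamma-counted. Ki via Cheng-Prusoff from IC50; three determinations.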
# [2] = organism: Mus musculus; assay: Minimum effective dose able to significantly reverse morphine analgesia in male CDF1 mice by tail-flick test; format: functional
# Summary of the method: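 Analog (0, 1, 2.2, 8.8 or 22 nmol) coinjected icv with 5.5 nmol morphine in 150 mM NaCl, 10 mice per group. Radiant-heat tail-flick read 15 min later, baseline 2-3 s, 6 s cutoff defined as 100% analgesia. Percent antinociception = (Tt−Tc)/(6−Tc)×100.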
Compound,Ki [1],MED [2]
CC(C)C[C@H](N)C(=O)N[C@@H](Cc1ccccc1)C(=O)N[C@@H](CCC(N)=O)C(=O)N1CCC[C@@H]1C(=O)N[C@@H](CCC(N)=O)C(=O)N[C@@H](CCCNC(=N)N)C(=O)N[C@@H](Cc1ccccc1)C(N)=O,33 nM,–
NC(=O)CC[C@H](NC(=O)[C@@H]1CCCN1C(=O)[C@@H](N)CCC(N)=O)C(=O)N[C@@H](CCCN=C(N)N)C(=O)N[C@@H](Cc1ccccc1)C(N)=O,20.9 nM,> 22 nmol
NC(=O)CC[C@H](NC(=O)[C@H]1CCCN1C(=O)[C@@H](N)CCC(N)=O)C(=O)N[C@@H](CCCN=C(N)N)C(=O)N[C@@H](Cc1ccccc1)C(N)=O,64 nM,–
CC(C)C[C@H](NC(=O)[C@@H](N)Cc1ccc(O)cc1)C(=O)N[C@@H](Cc1ccccc1)C(=O)N[C@@H](CCC(N)=O)C(=O)N1CCC[C@@H]1C(=O)N[C@@H](CCC(N)=O)C(=O)N[C@@H](CCCN=C(N)N)C(=O)N[C@@H](Cc1ccccc1)C(N)=O,30 nM,–
NC(=O)CC[C@H](NC(=O)[C@H]1CCCN1)C(=O)N[C@@H](CCCN=C(N)N)C(=O)N[C@@H](Cc1ccccc1)C(N)=O,94 nM,–
NC(=O)CC[C@H](NC(=O)[C@H]1CCCN1C(=O)[C@H](CCC(N)=O)NC(=O)[C@@H](N)Cc1ccccc1)C(=O)N[C@@H](CCCN=C(N)N)C(=O)N[C@@H](Cc1ccccc1)C(N)=O,45 nM,–
CC(C)C[C@H](NC(=O)[C@@H](N)Cc1ccccc1)C(=O)N[C@@H](Cc1ccccc1)C(=O)N[C@@H](CCC(N)=O)C(=O)N1CCC[C@H]1C(=O)N[C@@H](CCC(N)=O)C(=O)N[C@@H](CCCN=C(N)N)C(=O)N[C@@H](Cc1ccccc1)C(N)=O,–,22 nmol
N=C(N)NCCC[C@H](NC(=O)[C@@H](N)CCC(N)=O)C(=O)N[C@@H](Cc1ccccc1)C(N)=O (H-Gln-Arg-Phe-NH2),300 nM,–
H-FLFGPQRF-NH2,10 nM,–
H-FLFQGQRF-NH2,1.2 nM,8.8 nmol

# More lines, in order of falling Ki [1], values ahead:
Ki [1],Compound,MED [2]
1 nM,CC(C)C[C@@H](NC(=O)[C@H](N)Cc1ccc(O)cc1)C(=O)N[C@H](Cc1ccccc1)C(=O)N[C@@H](CCC(N)=O)C(=O)N1CCC[C@H]1C(=O)N[C@@H](CCC(N)=O)C(=O)N[C@@H](CCCNC(=N)N)C(=O)N[C@@H](Cc1ccccc1)C(N)=O,–
0.6 nM,H-FLFQPGRF-NH2,–
0.5 nM,CC(C)C[C@@H](NC(=O)[C@H](N)Cc1ccc(O)cc1)C(=O)N[C@@H](Cc1ccccc1)C(=O)N[C@@H](CCC(N)=O)C(=O)N1CCC[C@H]1C(=O)N[C@@H](CCC(N)=O)C(=O)N[C@@H](CCCN=C(N)N)C(=O)N[C@@H](Cc1ccccc1)C(N)=O,–
0.43 nM,NC(=O)CC[C@H](NC(=O)[C@@H]1CCCN1C(=O)[C@H](CCC(N)=O)NC(=O)[C@@H](N)Cc1ccccc1)C(=O)N[C@@H](CCCN=C(N)N)C(=O)N[C@@H](Cc1ccccc1)C(N)=O,22 nmol
0.22 nM,H-FLYQPQRF-NH2,–
0.2 nM,CC(C)C[C@H](NC(=O)[C@@H](N)Cc1ccc(O)cc1)C(=O)N[C@@H](Cc1ccccc1)C(=O)N[C@@H](CCC(N)=O)C(=O)N1CCC[C@H]1C(=O)N[C@@H](CCC(N)=O)C(=O)N[C@@H](CCCN=C(N)N)C(=O)N[C@@H](Cc1ccccc1)C(N)=O,8.8 nmol
0.2 nM,CC(C)C[C@H](N)C(=O)N[C@@H](Cc1ccccc1)C(=O)N[C@@H](CCC(N)=O)C(=O)N1CCC[C@H]1C(=O)N[C@@H](CCC(N)=O)C(=O)N[C@@H](CCCN=C(N)N)C(=O)N[C@@H](Cc1ccccc1)C(N)=O,–
0.19 nM,CC(C)C[C@@H](NC(=O)[C@H](N)Cc1ccc(O)cc1)C(=O)N(C)[C@@H](Cc1ccccc1)C(=O)N[C@@H](CCC(N)=O)C(=O)N1CCC[C@H]1C(=O)N[C@@H](CCC(N)=O)C(=O)N[C@@H](CCCNC(=N)N)C(=O)N[C@@H](Cc1ccccc1)C(N)=O (H-[dY][dL][NMeF]QPQRF-NH2),–
0.16 nM,CC(C)C[C@H](NC(=O)[C@H](N)Cc1ccc(O)cc1)C(=O)N(C)[C@@H](Cc1ccccc1)C(=O)N[C@@H](CCC(N)=O)C(=O)N1CCC[C@H]1C(=O)N[C@@H](CCC(N)=O)C(=O)N[C@@H](CCCN=C(N)N)C(=O)N[C@@H](Cc1ccccc1)C(N)=O (H-[dY]L[NMeF]QPQRF-NH2),8.8 nmol
